Here are results for ten molecules from ChEMBL document CHEMBL1158763, “Cytotoxic arylnaphthalene lignans from a Vietnamese acanthaceae, Justicia patentiflora” (J Nat Prod, 2005).

SMILES strings stand for the structures. Active and inactive are the calls of the source. No cut-off for these calls is given here. Where only a bound is given, the exact number is not on record here.

For one data set, the system named is KB. The data set is described as follows: Cytotoxicity against human KB cells. The data set is classed as functional, cell-based.
In data set [1] the test system is MCF7. In words: Cytotoxicity against doxorubicin-sensitive human MCF7 cells. The class given is functional, cell-based.
In data set [2] the test system is MCF7. In words: Cytotoxicity against doxorubicin-resistant human MCF7 cells. The class given is functional, cell-based. The essentials:
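Doxorubicin-resistant MCF-7 line derived by prolonged doxorubicin treatment of MCF-7 cells; cytotoxicity assay run per a previously published procedure.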

The test system of data set [3] is HCT-116. The data set is described as follows: Cytotoxicity against human HCT116 cells. The data set is classed as functional, cell-based.
The subject of data set [4] is HCT-116. The data set is described as follows: Cell cycle arrest in human HCT116 cells assessed as accumulation at S phase at 10 nM after 48 hrs by flow cytometry. The data set is classed as functional.
The subject of data set [5] is HCT-116. In words: Cell cycle arrest in human HCT116 cells assessed as accumulation at G0/G1 phase at 10 nM after 48 hrs by flow cytometry. The data set is classed as functional. For orientation: A flow cytometer gives signals particle by particle.
Data set [6] relates to HCT-116. The data set is described as follows: Cell cycle arrest in human HCT116 cells assessed as accumulation at G2/M phase at 10 nM after 48 hrs by flow cytometry. The data set is classed as functional.
Data set [7] relates to MCF7. In words: Cell cycle arrest in human MCF7 cells assessed as accumulation at G0/G1 phase at 10 nM after 48 hrs. The data set is classed as functional, cell-based.
For the next data set, the system named is Mus musculus. In words: Toxicity in mouse P388 cells implanted in CDF1 mouse assessed as induction of death at 5 mg/kg, ip administered 1 day following implantation. Particulars: in vivo, 24 h. On the set-up: dose 5 mg/kg, route intraperitoneal. The data set is classed as organism-based. The essentials:
(§1)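 10^6 P388 (or P388/F 11782) murine leukemia cells implanted i.v. into CDF1 mice on day zero; single i.p. dose (2.5 or 5 mg/kg) given the day after implantation. Mice weighed twice weekly during treatment, weekly thereafter. Antitumor activity judged by increase in lifespan: ILS (%) = T/C − 100, T/C = median survival treated/control × 100.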

In the next data set the test system is P388. In words: Antitumor activity against mouse P388 cells implanted in CDF1 mouse assessed as reduction in body weight at 2.5 mg/kg, ip administered 1 day following implantation. The class given is functional, organism-based. Also noted: dose 2.5 mg/kg. The gist of the method:
as §1

As to `COc1cc2c(O[C@@H]3O[C@H](C)[C@@H](O)[C@H](O)[C@H]3O)c3c(c(-c4ccc5c(c4)OCO5)c2cc1OC)C(=O)OC3` [PATENTIFLORIN A], the IC50 (usually the concentration at which inhibition is half-maximal) amounted to 4 nM in the data set on KB, 3 nM in the data set on MCF7 [1], 40 nM in the data set on MCF7 [2] and 12 nM in the data set on HCT-116 [3]. For the same molecule, the Activity was 43.4% in the data set with HCT-116 [4], 41.9% in the data set on HCT-116 [5], 13.5% with HCT-116 [6] and “Toxic” in the data set on Mus musculus. Also, in the data set with MCF7 [7], the result was Active. Moreover, the outcome with P388 was inactive.
In the case of `CC(=O)O[C@@]12CO[C@@H]1C[C@H](O)[C@@]1(C)C(=O)[C@H](O)C3=C(C)[C@@H](OC(=O)[C@H](O)[C@@H](NC(=O)OC(C)(C)C)c4ccccc4)C[C@@](O)([C@@H](OC(=O)c4ccccc4)[C@H]21)C3(C)C` [DOCETAXEL], the IC50 in the data set on KB came to 2 nM; with MCF7 [1], 20 nM; with HCT-116 [3], 4 nM.
For `COc1cc2c(O[C@H]3O[C@@H](C)[C@@H](OC(C)=O)[C@@H](OC(C)=O)[C@@H]3OC(C)=O)c3c(c(-c4ccc5c(c4)OCO5)c2cc1OC)C(=O)OC3`, in that order: 20 nM, 45 nM and 35 nM.
For `COc1cc2c(O[C@@H]3O[C@H](CO[C@@H]4OC[C@H](O)[C@H](O)[C@H]4O)[C@H](OC(C)=O)[C@H](OC(C)=O)[C@H]3O)c3c(c(-c4ccc5c(c4)OCO5)c2cc1OC)C(=O)OC3` [4'-O-ACETYLMANANTHOSIDE B], the IC50 came to 500 nM in the data set with KB, 260 nM with MCF7 [1], 2200 nM with MCF7 [2] and 1200 nM with HCT-116 [3].
In the same order, the values of `COc1cc2c(O[C@H]3O[C@@H](C)[C@@H](OC(C)=O)[C@@H](O)[C@@H]3O)c3c(c(-c4ccc5c(c4)OCO5)c2cc1OC)C(=O)OC3` [4'-O-ACETYLPATENTIFLORIN B] are 24 nM, 12 nM, 100 nM and 30 nM.
Take `COc1cc2c(O[C@H]3O[C@@H](C)[C@@H](O)[C@@H](O)[C@@H]3O)c3c(c(-c4ccc5c(c4)OCO5)c2cc1OC)C(=O)OC3` [PATENTIFLORIN B]: the 50% inhibitory concentration (IC50) with KB came to 6 nM; in the data set with MCF7 [1], 300 nM; with HCT-116 [3], 250 nM.
In the case of `COc1cc(OC)c2c(-c3ccc4c(c3)OCO4)c3c(c(OC)c2c1O)COC3=O` [JUSTICINOL], the IC50 came to 300 nM in the data set with KB and 360 nM with MCF7 [1].
With `COc1cc2c(O[C@@H]3O[C@H](CO[C@@H]4OC[C@H](OC(C)=O)[C@H](OC(C)=O)[C@H]4OC(C)=O)[C@H](OC(C)=O)[C@H](OC(C)=O)[C@H]3OC(C)=O)c3c(c(-c4ccc5c(c4)OCO5)c2cc1OC)C(=O)OC3`, the half-maximal inhibitory concentration (IC50) in the data set with KB came to 180 nM; in the data set with MCF7 [1], 80 nM; in the data set with MCF7 [2], 8000 nM; in the data set with HCT-116 [3], 260 nM.
In the case of `COc1cc2c(O[C@@H]3O[C@H](C)[C@@H](OC(C)=O)[C@H](OC(C)=O)[C@H]3OC(C)=O)c3c(c(-c4ccc5c(c4)OCO5)c2cc1OC)C(=O)OC3`, the IC50 worked out at 14 nM in the data set on KB, 2 nM in the data set with MCF7 [1], 65 nM with MCF7 [2] and 16 nM with HCT-116 [3].
In the data set on KB, `O=C(CC(CO)C(=O)c1ccc2c(c1)OCO2)c1ccc2c(c1)OCO2` (stereo not drawn) [JUSTIFLORINOL] gave a 50% inhibitory concentration (IC50) of over 10000 nM.
